Measurements reported in ChEMBL document CHEMBL2406962, “Adenosine Dioxolane Nucleoside Phosphoramidates as Antiviral Agents for Human Immunodeficiency and Hepatitis B Viruses” (ACS Med Chem Lett, 2013).

What was measured:
[1] = test system: CCRF-CEM; assay: Cytotoxicity against human CEM cells after 2 to 4 days by MTT assay; type: cell-based
Procedure, shortened: (§1)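 Cytotoxicity in human PBM cells, Vero (African green monkey kidney epithelial) cells and CEM (human T-cell-derived line) cells, with compounds tested up to 100 μM.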

[2] = test system: PBMC; assay: Cytotoxicity against human PBMC after 2 to 4 days by MTT assay; type: cell-based; procedure, shortened: as §1
[3] = test system: HepG2; assay: Cytotoxicity against human HepG2 cells after 2 to 4 days by neutral red dye uptake assay; type: cell-based
[4] = test system: Human immunodeficiency virus 1; assay: Antiviral activity against Human immunodeficiency virus 1 LAI infected in PHA-stimulated human PBMC; type: functional, organism-based
[5] = test system: Huh-7; assay: Cytotoxicity against human HuH7 cells after 2 to 4 days by MTT assay; type: cell-based
[6] = test system: Hepatitis B virus; assay: Antiviral activity against Hepatitis B virus infected in human HepAD38 cells after 5 days; type: functional, organism-based; conditions: HePAD38, 120 h
[7] = test system: Vero; assay: Cytotoxicity against African green monkey Vero cells after 2 to 4 days by MTT assay; type: cell-based; conditions: chlorocebus sabaeus; procedure, shortened: as §1
[8] = test system: PBMC; assay: Drug metabolism in human PBMC assessed as dioxolane-A triphosphate level measured per 10^6 cells at 50 uM after 4 hrs by LC-MS/MS analysis; type: ADME, cell-based; design: unit: pmol/10^6 cells
[9] = test system: PBMC; assay: Drug metabolism in human PBMC assessed as 6-cyclopropylamino purine dioxolane triphosphate level measured per 10^6 cells at 50 uM after 4 hrs by LC-MS/MS analysis; type: ADME, cell-based
[10] = in vivo; conditions: mouse

SMILES | CC50 [1] | CC50 [2] | CC50 [3] | EC50 [4] | CC50 [5] | EC50 [6] | CC50 [7] | Drug metabolism [8] | Drug metabolism [9] | LD50 [10]
COc1ncnc2c1ncn2[C@H]1CO[C@@H](COP(=O)(N[C@@H](C)C(=O)OC(C)C)Oc2ccccc2CCC(=O)OC(C)C)O1 (stereo partly drawn) | > 100 µM | > 100 µM | > 100 µM | 7 µM | 52 µM | > 10 µM | > 100 µM |  |  | 
Nc1ncnc2c1ncn2[C@H]1CO[C@@H](CO)O1 |  |  |  |  |  |  |  | 0.18 pmol |  | 
CCOC(=O)CCc1ccccc1OP(=O)(N[C@@H](C)C(=O)OCC)OC[C@@H]1OC[C@H](n2cnc3c(NC4CC4)ncnc32)O1 (stereo partly drawn) | > 100 µM | > 100 µM | > 100 µM | 0.77 µM | 65 µM | > 10 µM | > 100 µM | 0.14 pmol | 0.19 pmol | 
CC(C)OC(=O)CCc1ccccc1OP(=O)(N[C@@H](C)C(=O)OC(C)C)OC[C@@H]1OC[C@H](n2cnc3c(NC4CC4)ncnc32)O1 (stereo partly drawn) | 84 µM | > 100 µM | > 100 µM | 11 µM | 57 µM | > 10 µM | > 100 µM |  |  | 
CCOC(=O)CCc1ccccc1OP(=O)(N[C@@H](C)C(=O)OCC)OC[C@@H]1OC[C@H](n2cnc3c(N)ncnc32)O1 (stereo partly drawn) | 53 µM | 12 µM | > 100 µM | 0.0033 µM | 12 µM | 0.3 µM | 36 µM | 90 pmol |  | 
CCOC(=O)[C@H](C)NP(=O)(OC[C@@H]1OC[C@H](n2cnc3c(N)ncnc32)O1)Oc1ccccc1 (stereo partly drawn) | 18 µM | 2 µM | > 100 µM | 0.00056 µM | 7.3 µM | 0.03 µM | 80 µM | 200 pmol |  | 
CCOC(=O)[C@H](C)NP(=O)(OC[C@@H]1OC[C@H](n2cnc3c(NC4CC4)ncnc32)O1)Oc1ccccc1 (stereo partly drawn) | > 100 µM | > 100 µM | > 100 µM | 0.086 µM | > 100 µM | 0.8 µM | > 100 µM | 0.11 pmol | 0.13 pmol | 
CCOC(=O)CCc1ccccc1OP(=O)(N[C@@H](C)C(=O)OCC)OC[C@@H]1OC[C@H](n2cnc3c(OC)ncnc32)O1 (stereo partly drawn) | > 100 µM | > 100 µM | > 100 µM | 0.42 µM | 80 µM | > 10 µM | 93 µM |  |  | 
OC[C@@H]1OC[C@H](n2cnc3c(NC4CC4)ncnc32)O1 | > 100 µM | > 100 µM | > 100 µM | 92 µM | > 100 µM | > 10 µM | > 100 µM |  |  | 
CCOC(=O)[C@H](C)NP(=O)(OC[C@@H]1OC[C@H](n2cnc3c(OC)ncnc32)O1)Oc1ccccc1 (stereo partly drawn) | > 100 µM | > 100 µM | > 100 µM | 0.34 µM | 80 µM | > 10 µM | > 100 µM |  |  | 
Nc1nc(N)c2ncn([C@H]3CO[C@@H](CO)O3)c2n1 [AMDOXOVIR] | > 100 µM | > 100 µM | > 100 µM | 0.4 µM | > 100 µM | > 9 µM | > 100 µM |  |  | 
Oc1ccccc1 [PHENOL] |  |  |  |  |  |  |  |  |  | 270 mg/kg
